The record followed here is ChEMBL document CHEMBL1122075, “Absolute stereochemistry and dopaminergic activity of enantiomers of 2,3,4,5-tetrahydro-7,8-dihydroxy-1-phenyl-1H-3-benzazepine” (J Med Chem, 1982).

Test [1] is filed under the species Rattus norvegicus. The test is described as follows: Compound was tested for maximum response, the percent of cyclic AMP induced by 5 x 10 E-5 M dopamine.
The species entered for test [2] is Rattus norvegicus. Briefly: Ability to induce contralateral rotations in rats having lesions in the substantia nigra. Type of test: functional. The gist of the method: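 Rotation counts in rats carrying unilateral left substantia nigra lesions. RD500 is the dose calculated to give 500 body rotations over a 2-h test period.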
The species named for test [3] is Canis familiaris. Briefly: Renal vascular resistance (RVR) in dog was determined. Type of test: functional, Canis lupus familiaris. The gist of the method: (§1)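 Dogs anesthetized and surgically prepared for electromagnetic renal blood flow measurement, with carotid arterial pressure recorded. Drug infused into an antecubital vein at progressively increasing (generally threefold) concentrations to give cumulative dose-response data. RVR = mean arterial pressure / mean renal blood flow. ED15 is the average maximum cumulative dose lowering RVR by 15%.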

In the next test the target is Adenylate cyclase. Briefly: Tested for ability to stimulate dopamine sensitive adenylate cyclase in rat caudate homogenate. The gist of the method:
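Rat striatal homogenates; dopamine-sensitive adenylate cyclase stimulation read as cyclic AMP production. EC50 is the molar concentration giving half-maximal stimulation of cAMP production over the concentration range tested.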

The species named for test [4] is Canis familiaris. Briefly: Compound was tested for its renal vasodilator activity in dogs. It counts as functional. As to conditions: Canis lupus familiaris. An outline of the steps: as §1
The species named for test [5] is Canis familiaris. Briefly: Percent av maximum in dog was determined; Expressed as av max (%). It counts as functional, Canis lupus familiaris.
For test [6], the species on record is Rattus norvegicus. Briefly: Compound was tested for maximum response, the percent of cyclic AMP induced by 1 x 10 E-4 M dopamine. It counts as functional.
The species entered for test [7] is Canis familiaris. The test is described as follows: Renal vascular resistance (RVR) in dog was determined; Not statistically significant. Type of test: functional, Canis lupus familiaris. The gist of the method: as §1

Regarding `Cl.Oc1cc2c(cc1O)[C@@H](c1ccccc1)CNCC2`, the Max response in the test listed under Rattus norvegicus [1] came out at 66%. Further, the RD500 in the test filed under Rattus norvegicus [2] amounted to 0.5 mg/kg. The RVR in the test filed under Canis familiaris [3] stood at 18. The compound also registered an EC50 at Adenylate cyclase of 32 nM. This compound registered an ED15 in the test listed under Canis familiaris [4] of 0.025 mg/kg.

`Cl.Oc1cc2c(cc1O)[C@H](c1ccccc1)CNCC2`: the Activity in the test listed under Canis familiaris [5] is listed as 9%. Also, in the test listed under Rattus norvegicus [2], the RD500 was greater than 2 mg/kg. The same compound displayed a Max response in the test listed under Rattus norvegicus [6] of 27%. The ED15 in the test filed under Canis familiaris [4] was greater than 0.55 mg/kg. Further, the RVR in the test listed under Canis familiaris [7] was found to be 9.

In turn, `Cl.Oc1cc2c(cc1O)C(c1ccccc1)CNCC2` (racemic) came in with a Max response in the test filed under Rattus norvegicus [1] of 68%. In the test listed under Rattus norvegicus [2], this compound returned an RD500 of 0.7 mg/kg. In the test listed under Canis familiaris [3], the RVR was 19. This compound also returned a 50% effective concentration (EC50) at Adenylate cyclase of 71 nM. This compound also returned an ED15 in the test listed under Canis familiaris [4] of 0.031 mg/kg.

`NCCc1ccc(O)c(O)c1` [DOPAMINE] had an EC50 at Adenylate cyclase of 3500 nM. In addition, the ED15 in the test listed under Canis familiaris [4] is 0.0027 mg/kg.
